{
  "source": "paper PMC6120582",
  "about": "(Science (New York, N.Y.), 2018)",
  "key": {"eIF2": {"target": "eIF2 (Homo sapiens, UniProt P41091)", "sequence (P41091 2-472)": "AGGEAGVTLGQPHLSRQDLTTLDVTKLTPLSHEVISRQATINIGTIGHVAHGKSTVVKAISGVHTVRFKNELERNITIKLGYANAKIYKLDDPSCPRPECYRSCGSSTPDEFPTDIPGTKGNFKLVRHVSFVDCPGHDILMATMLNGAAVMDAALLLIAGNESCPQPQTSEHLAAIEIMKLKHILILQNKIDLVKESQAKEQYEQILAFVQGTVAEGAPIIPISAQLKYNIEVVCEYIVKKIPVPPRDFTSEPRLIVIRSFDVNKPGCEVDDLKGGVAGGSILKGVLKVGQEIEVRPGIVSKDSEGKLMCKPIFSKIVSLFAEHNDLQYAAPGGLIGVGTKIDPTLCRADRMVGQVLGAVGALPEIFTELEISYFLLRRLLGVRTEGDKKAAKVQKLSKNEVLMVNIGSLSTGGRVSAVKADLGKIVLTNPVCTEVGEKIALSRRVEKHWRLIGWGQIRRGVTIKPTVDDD", "sequence (P05198 whole entry partner)": "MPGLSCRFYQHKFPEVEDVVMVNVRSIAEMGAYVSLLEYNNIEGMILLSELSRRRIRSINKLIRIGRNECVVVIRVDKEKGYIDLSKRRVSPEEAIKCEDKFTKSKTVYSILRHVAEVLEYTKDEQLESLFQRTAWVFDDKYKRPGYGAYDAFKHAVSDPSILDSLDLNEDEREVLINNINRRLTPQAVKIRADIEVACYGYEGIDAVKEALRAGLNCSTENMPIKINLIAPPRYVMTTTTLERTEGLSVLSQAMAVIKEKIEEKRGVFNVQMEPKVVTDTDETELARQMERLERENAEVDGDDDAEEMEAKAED", "sequence (P20042 2-333 partner)": "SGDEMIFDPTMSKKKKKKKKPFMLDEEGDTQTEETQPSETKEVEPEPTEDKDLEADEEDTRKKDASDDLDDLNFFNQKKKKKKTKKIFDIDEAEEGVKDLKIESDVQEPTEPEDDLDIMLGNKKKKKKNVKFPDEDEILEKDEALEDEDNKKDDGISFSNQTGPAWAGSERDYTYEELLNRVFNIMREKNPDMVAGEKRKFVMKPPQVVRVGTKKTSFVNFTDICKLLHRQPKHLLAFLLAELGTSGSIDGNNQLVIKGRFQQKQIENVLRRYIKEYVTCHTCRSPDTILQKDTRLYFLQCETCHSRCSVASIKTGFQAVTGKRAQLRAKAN", "assay": "GDP unloading assay, displacement of Bodipy-GDP", "type": "binding", "details": "1000-fold excess of unlabelled GDP; exchange catalysed by eIF2B"}, "eIF2B(αβγδε)2 [1]": {"target": "eIF2B(αβγδε)2 (Homo sapiens, UniProt P49770+Q9UI10, P49770:H188A)", "sequence (P49770 whole entry H188A)": "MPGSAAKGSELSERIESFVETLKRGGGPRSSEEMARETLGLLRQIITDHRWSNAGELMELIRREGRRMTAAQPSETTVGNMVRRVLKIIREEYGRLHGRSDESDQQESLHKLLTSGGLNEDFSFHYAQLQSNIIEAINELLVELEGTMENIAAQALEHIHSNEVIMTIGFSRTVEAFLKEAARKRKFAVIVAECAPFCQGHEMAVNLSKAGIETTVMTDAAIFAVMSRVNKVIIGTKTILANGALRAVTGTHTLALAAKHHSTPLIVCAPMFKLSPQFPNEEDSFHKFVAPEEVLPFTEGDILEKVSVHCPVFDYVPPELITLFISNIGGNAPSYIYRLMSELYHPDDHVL", "sequence (Q9UI10 whole entry)": "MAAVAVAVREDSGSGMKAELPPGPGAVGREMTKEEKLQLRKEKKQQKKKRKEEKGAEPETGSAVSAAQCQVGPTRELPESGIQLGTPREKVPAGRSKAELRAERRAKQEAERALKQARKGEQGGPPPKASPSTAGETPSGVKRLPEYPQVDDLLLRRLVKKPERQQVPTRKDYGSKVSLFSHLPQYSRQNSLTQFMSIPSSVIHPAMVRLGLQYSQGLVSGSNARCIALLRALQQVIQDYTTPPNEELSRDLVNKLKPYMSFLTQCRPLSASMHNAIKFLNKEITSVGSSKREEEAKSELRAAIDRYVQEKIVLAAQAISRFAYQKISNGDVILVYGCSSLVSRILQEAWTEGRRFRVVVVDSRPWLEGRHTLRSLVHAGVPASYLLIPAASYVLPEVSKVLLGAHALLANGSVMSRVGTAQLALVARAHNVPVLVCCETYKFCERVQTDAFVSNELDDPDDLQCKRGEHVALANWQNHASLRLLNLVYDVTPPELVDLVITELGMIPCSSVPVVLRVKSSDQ", "sequence (Q14232 whole entry partner)": "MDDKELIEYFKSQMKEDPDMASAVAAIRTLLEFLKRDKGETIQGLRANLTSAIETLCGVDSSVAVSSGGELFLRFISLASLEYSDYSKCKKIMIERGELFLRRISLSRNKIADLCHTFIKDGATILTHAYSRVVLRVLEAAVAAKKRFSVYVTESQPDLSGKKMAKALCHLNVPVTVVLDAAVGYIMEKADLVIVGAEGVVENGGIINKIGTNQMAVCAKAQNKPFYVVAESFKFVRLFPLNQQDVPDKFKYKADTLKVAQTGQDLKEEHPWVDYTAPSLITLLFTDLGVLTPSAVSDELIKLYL", "sequence (Q9NR50 whole entry partner)": "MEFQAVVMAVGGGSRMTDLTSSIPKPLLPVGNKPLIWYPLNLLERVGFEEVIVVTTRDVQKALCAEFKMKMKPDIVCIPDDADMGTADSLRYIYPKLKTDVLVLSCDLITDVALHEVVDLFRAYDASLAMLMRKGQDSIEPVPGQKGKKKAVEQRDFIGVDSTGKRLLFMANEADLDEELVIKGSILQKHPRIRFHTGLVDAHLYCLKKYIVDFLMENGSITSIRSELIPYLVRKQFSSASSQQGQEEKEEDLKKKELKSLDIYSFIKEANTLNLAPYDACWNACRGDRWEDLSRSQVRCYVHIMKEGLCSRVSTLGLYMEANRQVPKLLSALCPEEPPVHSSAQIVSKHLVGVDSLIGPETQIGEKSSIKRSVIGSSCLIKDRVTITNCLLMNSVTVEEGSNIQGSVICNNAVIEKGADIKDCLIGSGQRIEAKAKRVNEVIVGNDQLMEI", "sequence (Q13144 2-721 partner)": "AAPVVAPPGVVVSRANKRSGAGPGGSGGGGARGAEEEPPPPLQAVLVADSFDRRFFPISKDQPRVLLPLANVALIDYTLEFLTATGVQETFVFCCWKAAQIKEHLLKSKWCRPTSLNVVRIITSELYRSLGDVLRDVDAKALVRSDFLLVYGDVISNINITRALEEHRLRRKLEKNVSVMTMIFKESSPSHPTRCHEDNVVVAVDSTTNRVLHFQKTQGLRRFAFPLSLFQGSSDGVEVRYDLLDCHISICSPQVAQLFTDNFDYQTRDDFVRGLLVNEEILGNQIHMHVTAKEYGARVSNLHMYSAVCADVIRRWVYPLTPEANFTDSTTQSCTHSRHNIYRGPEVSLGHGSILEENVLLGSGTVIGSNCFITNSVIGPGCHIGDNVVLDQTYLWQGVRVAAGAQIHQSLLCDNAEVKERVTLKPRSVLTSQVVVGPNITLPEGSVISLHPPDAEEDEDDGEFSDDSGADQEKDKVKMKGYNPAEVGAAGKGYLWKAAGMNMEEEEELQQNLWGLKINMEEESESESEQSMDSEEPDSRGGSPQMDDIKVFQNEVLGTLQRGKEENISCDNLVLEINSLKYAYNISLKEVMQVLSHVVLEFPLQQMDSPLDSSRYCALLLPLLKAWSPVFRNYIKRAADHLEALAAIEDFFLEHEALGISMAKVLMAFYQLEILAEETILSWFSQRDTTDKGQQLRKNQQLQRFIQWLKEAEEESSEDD", "assay": "decamer stability, sucrose gradient velocity sedimentation", "type": "binding", "details": "500 nM ISRIB, 400 mM salt"}, "eIF2B(αβγδε)2 [2]": {"target": "eIF2B(αβγδε)2 (Homo sapiens, UniProt P49770+Q9UI10, Q9UI10:L179A)", "sequence (P49770 whole entry)": "as the sequence (P49770 whole entry H188A) above, with A188H counted along it", "sequence (Q9UI10 whole entry L179A)": "as the sequence (Q9UI10 whole entry) above, with L179A counted along it", "sequence (Q14232 whole entry partner)": "as the sequence (Q14232 whole entry partner) above", "sequence (Q9NR50 whole entry partner)": "as the sequence (Q9NR50 whole entry partner) above", "sequence (Q13144 2-721 partner)": "as the sequence (Q13144 2-721 partner) above", "assay": "GEF assay, unloading of Bodipy-GDP from eIF2", "type": "biochemical", "details": "assembled eIF2B(βγδε) and eIF2B(α2); activator", "procedure,_shortened": "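Human eIF2B subunits were co-expressed in E. coli from three plasmids, and the βγδε (δL179A) and α2 subcomplexes were purified separately and combined. The substrate was non-phosphorylated human eIF2 from gcn2Δ S. cerevisiae, loaded with Bodipy-GDP. A 1000-fold excess of unlabeled GDP was added as a chase, and the fluorescence decrease was followed with and without test compound. kobs came from a single-exponential fit.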"}},
  "data": [
    {"smiles": "Nc1nc2c(ncn2[C@@H]2O[C@H](COP(=O)(O)OP(=O)(O)O)[C@@H](O)[C@H]2O)c(=O)[nH]1", "note": "[GDP]", "values": [
      {"measurement": "GDP unloading assay, displacement of Bodipy-GDP", "setting": "eIF2", "value": "we added fluorescent Bodipy-GDP to GDP-bound eIF2"}
    ]},
    {"smiles": "O=C(COc1ccc(Cl)cc1)N[C@H]1CC[C@H](NC(=O)COc2ccc(Cl)cc2)CC1", "note": "[ISRIB]", "values": [
      {"measurement": "decamer stabilization (inactive: none seen)", "setting": "eIF2B(αβγδε)2 [1]", "value": "ISRIB did not stabilize eIF2B(βH188A) decamers"}
    ]},
    {"smiles": "C[C@@H](Oc1ccc(Cl)cc1)C(=O)N[C@H]1CC[C@H](NC(=O)[C@@H](C)Oc2ccc(Cl)cc2)CC1", "note": "[ISRIB-A19(R,R)]", "values": [
      {"measurement": "fold activation of GEF activity (kobs)", "setting": "eIF2B(αβγδε)2 [2]", "value": "~ 3 fold"}
    ]}
  ]
}
